# Measured values from different studies.
# Organism: Pseudomonas aeruginosa
SMILES,observed,technique,strain,tested at,time,endpoint,result
COc1cccc(C(=O)C#Cc2ccc(O)c(OC)c2)c1,microbial growth,absorbance,,10 µM,24 h,activity vs control,87%
Cc1[nH]c(C(=O)Nc2ccc(C(=O)NCC(=O)O)cc2N2CCNCC2)c(Cl)c1Cl.Cl,microbial growth,broth dilution,ATCC27853,,,MIC,> 32 µg/mL
OC(C#Cc1ccc(F)c(F)c1)c1ccccc1Cl (stereo not drawn),microbial growth,absorbance,,100 µM,24 h,activity vs control,97%
COc1cc(C=Nc2ccc([N+](=O)[O-])cc2)ccc1O,microbial growth,disc diffusion,,2000 µg/mL,24 h,inhibition zone,14.2 mm
C[C@H]1COc2c(N3CCN(C)CC3)c(F)cc3c(=O)c(C(=O)O)cn1c23,microbial killing,,ATCC47085,,,MBC,7.81 µg/mL
Cl.O=C(O)CNC(=O)c1ccc(NC(=O)c2cc(Br)c(Br)[nH]2)c(N2CCNCC2)c1,microbial growth,broth dilution,ATCC27853,,,MIC,> 32 µg/mL
COc1cc(Cc2cnc(N)nc2N)cc(OC)c1OC,microbial growth,broth dilution,ATCC27853,,,MIC,8 µg/mL
COc1cc(C=Nc2ccc(Cl)cc2Cl)ccc1O,microbial growth,disc diffusion,,2000 µg/mL,24 h,inhibition zone,14.4 mm
Cl.N[C@@H]1CCN(c2cc(C(=O)NCC(=O)O)ccc2NC(=O)c2cc(Br)c(Br)[nH]2)C1,microbial growth,broth dilution,ATCC27853,,,MIC,> 32 µg/mL
CCCC(=O)C#Cc1ccc(O)c(OC)c1,microbial growth,absorbance,,100 µM,24 h,activity vs control,94%
Cc1ccccc1NC(=O)C=Cc1ccc(O)c(O)c1,microbial growth,broth dilution,ATCC27853,,,MIC,8 µg/mL
COc1cc(C#C[C@H](O)CC(C)C)ccc1O,microbial growth,absorbance,,100 µM,24 h,activity vs control,98%
CC(C)(C)OC(=O)N[C@H]1CCN(c2cc(C(=O)NCC(=O)O)ccc2NC(=O)c2cc(Br)c(Br)[nH]2)C1,microbial growth,broth dilution,ATCC27853,,,MIC,> 32 µg/mL
COc1ccccc1C(=O)C#Cc1ccc(F)c(F)c1,microbial growth,absorbance,,10 µM,24 h,activity vs control,86%
CC(C)(C)OC(=O)N1CCN(c2cc(C(=O)NCC(=O)O)ccc2NC(=O)c2cc(Br)c(Br)[nH]2)CC1,microbial growth,broth dilution,ATCC27853,,,MIC,> 32 µg/mL
CC1(C)S[C@@H]2[C@H](NC(=O)[C@H](N)c3ccccc3)C(=O)N2[C@H]1C(=O)O,microbial growth,broth dilution,ATCC27853,,,MIC,8 µg/mL
Cc1[nH]c(C(=O)Nc2ccc(C(=O)NCC(=O)O)cc2N2CC[C@H](N)C2)c(Cl)c1Cl.Cl,microbial growth,broth dilution,ATCC27853,,,MIC,> 32 µg/mL
COc1cc(C=Nc2ccccc2Br)ccc1O,microbial growth,disc diffusion,,2000 µg/mL,24 h,inhibition zone,14.2 mm
C[C@@H](O)[C@H]1C(=O)N2C(C(=O)O)=C(S[C@@H]3CN[C@H](C(=O)N(C)C)C3)[C@H](C)[C@H]12,microbial growth,broth dilution,ATCC27853,,20 h,MIC,< 0.5 µg/mL
COc1cc(C#CC(=O)c2ccccc2Cl)ccc1O,microbial growth,absorbance,,10 µM,24 h,activity vs control,98%
Cc1[nH]c(C(=O)Nc2ccc(C(=O)NCC(=O)O)cc2N2CC[C@H](NC(=O)OC(C)(C)C)C2)c(Cl)c1Cl,microbial growth,broth dilution,ATCC27853,,,MIC,> 32 µg/mL
O=C(C=Cc1ccc(O)c(O)c1)OCCc1ccccc1,microbial growth,broth dilution,ATCC27853,,,MIC,64 µg/mL
COc1cc(-c2[nH]nnc2C(=O)c2ccccc2)ccc1O,microbial growth,absorbance,,10 µM,24 h,activity vs control,95%
Cc1[nH]c(C(=O)Nc2ccc(C(=O)NCC(=O)O)cc2N2CCN(C(=O)OC(C)(C)C)CC2)c(Cl)c1Cl,microbial growth,broth dilution,ATCC27853,,,MIC,> 32 µg/mL
Nc1ccccc1OC(=O)C=Cc1ccc(O)c(O)c1,microbial growth,broth dilution,ATCC27853,,,MIC,32 µg/mL
CC(C)(O/N=C(\C(=O)N[C@@H]1C(=O)N2C(C(=O)[O-])=C(C[n+]3ccccc3)CS[C@H]12)c1csc(N)n1)C(=O)O,microbial growth,disc diffusion,,2000 µg/mL,24 h,inhibition zone,9.5 mm
COc1cccc(C(O)C#Cc2ccc(O)c(OC)c2)c1 (stereo not drawn),microbial growth,absorbance,,10 µM,24 h,activity vs control,96%
